From ChEMBL document CHEMBL1126566, “Studies on analogues of classical antifolates bearing the naphthoyl group in place of benzoyl in the side chain” (J Med Chem, 1993)
Where a chain is given by its changes, count along the chain named.

Experiments:
[1] = test system: CCRF S-180; experiment: Tested for the ability to inhibit growth in vitro against S180; format: functional, cell-based; conditions: Mus musculus
[2] = test system: HL-60; experiment: Tested for the ability to inhibit growth in vitro against HL60; format: functional, cell-based; conditions: Homo sapiens
[3] = test system: L1210; experiment: Tested for the ability to inhibit growth in vitro against L1210; format: functional, cell-based; conditions: Mus musculus
[4] = test system: L1210; experiment: Tested for transport into L1210 cells measured as cell influx; format: functional, cell-based, Mus musculus
[5] = biological target: T1, Dihydrofolate reductase (Mus musculus, UniProt P00375); experiment: Inhibitory activity of Dihydrofolate reductase in L1210 cells; format: cell-based
T1 sequence (P00375 whole entry): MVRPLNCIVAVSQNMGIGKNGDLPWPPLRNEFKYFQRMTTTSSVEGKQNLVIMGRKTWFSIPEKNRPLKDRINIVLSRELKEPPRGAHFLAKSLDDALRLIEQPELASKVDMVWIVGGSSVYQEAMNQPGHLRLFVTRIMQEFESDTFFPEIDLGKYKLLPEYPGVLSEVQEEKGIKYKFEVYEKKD

[6] = test system: CCRF-CEM; experiment: Percent inhibition of Folyl-polyglutamate synthase from CCRF-CEM cells; format: cell-based; design: concentration or dose not given beside the values; conditions: Homo sapiens, dose or concentration not given here
Method in brief: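 FPGS was partially purified from CCRF-CEM cells by (NH₄)₂SO₄ fractionation and gel sieving, with no detectable γ-glutamyl hydrolase. Product was separated on DEAE-cellulose. Percent inhibition is reported.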

[7] = Activity relative to saturating aminopterine at 100 uM against CCRF-CEM Folyl-polyglutamate synthetase; format: ADME; conditions: human
Method in brief: (§1)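 FPGS from CCRF-CEM cells: freeze-thawed lysates fractionated by (NH₄)₂SO₄ (0–40% saturation pellet) and gel sieving, stored at –90 °C in 20% glycerol, free of detectable γ-glutamyl hydrolase. Product was separated on DEAE-cellulose minicolumns. Run in duplicate or triplicate, and each experiment was repeated at least once.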

[8] = biological target: T2, Dihydrofolate reductase (Pneumocystis carinii, UniProt P16184); experiment: Tested for inhibition against Pneumocystis carinii DHFR (dihydrofolate reductase)
T2 sequence (P16184 whole entry): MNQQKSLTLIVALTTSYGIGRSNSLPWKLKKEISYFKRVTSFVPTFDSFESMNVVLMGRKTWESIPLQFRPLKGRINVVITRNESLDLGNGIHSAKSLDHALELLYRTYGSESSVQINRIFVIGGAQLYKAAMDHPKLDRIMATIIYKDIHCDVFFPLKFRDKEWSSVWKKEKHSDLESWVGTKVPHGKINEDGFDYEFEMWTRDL

[9] = biological target: T3, Folylpolyglutamate synthase, mitochondrial (Mus musculus) (UniProt P48760); experiment: Specific activity of L1210 Folyl-polyglutamate synthase
T3 sequence (whole entry): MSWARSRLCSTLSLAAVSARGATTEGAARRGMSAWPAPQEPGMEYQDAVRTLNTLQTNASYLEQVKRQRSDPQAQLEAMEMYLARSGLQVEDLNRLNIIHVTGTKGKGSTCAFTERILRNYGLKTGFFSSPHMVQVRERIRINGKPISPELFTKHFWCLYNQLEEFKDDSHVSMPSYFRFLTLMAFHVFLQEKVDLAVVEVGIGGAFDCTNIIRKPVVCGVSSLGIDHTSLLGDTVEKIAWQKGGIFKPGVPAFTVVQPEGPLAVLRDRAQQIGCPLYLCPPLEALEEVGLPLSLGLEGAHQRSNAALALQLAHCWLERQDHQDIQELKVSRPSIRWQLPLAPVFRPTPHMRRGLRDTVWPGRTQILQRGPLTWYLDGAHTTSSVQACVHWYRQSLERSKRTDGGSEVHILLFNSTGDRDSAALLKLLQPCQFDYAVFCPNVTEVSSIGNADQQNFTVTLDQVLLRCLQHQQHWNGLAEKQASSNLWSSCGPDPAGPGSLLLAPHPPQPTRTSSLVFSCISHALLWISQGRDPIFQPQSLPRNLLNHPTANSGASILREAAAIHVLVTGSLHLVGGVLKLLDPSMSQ
Method in brief: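 FPGS from L1210 cells was assayed by [³H]glutamate ligation, like the human enzyme assay. Each folate substrate was at 100 μM, and only specific activity was measured.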

[10] = biological target: T4, Dihydrofolate reductase (Rattus norvegicus, UniProt Q920D2); experiment: Tested for inhibition against rat liver DHFR (dihydrofolate reductase)
T4 sequence (Q920D2 whole entry): T1 sequence (P00375 whole entry) with P27L, R85Q, R99K, I115V, G155E, V170I

[11] = test system: Mus musculus; experiment: Antitumor activity against E0771 mammary adenocarcinoma in mice at 100 mg/kg(5 days) was determined and […] at day 14 was reported; format: functional
[12] = test system: Mus musculus; experiment: Antitumor activity against E0771 mammary adenocarcinoma in mice at 150 mg/kg(5 days) was determined and […] at day 10 was reported; format: functional
[13] = Ratio of Vmax and Km against CCRF-CEM Folyl-polyglutamate synthetase; format: ADME; conditions: human
Method in brief: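 Substrate assay with CCRF-CEM FPGS. Analogue replaced aminopterin at 0–100 μM (0–200 μM for one analogue). Buffer held 5 mM ATP, 10 mM MgCl₂, 4 mM L-[³H]Glu, pH 8.4, 37 °C. Ligated glutamate was separated on DEAE-cellulose. Assays were run in duplicate or triplicate within linear enzyme and time ranges, and each experiment was repeated. Vmax (relative to aminopterin) and Km give V/K.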

[14] = test system: Mus musculus; experiment: Antitumor activity against E0771 mammary adenocarcinoma in mice at 150 mg/kg(5 days) was determined and tumor volume at day 14 was reported; format: functional
Method in brief: (§2)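 Mice bearing implanted E0771 mammary adenocarcinoma, five per test group. Dosing was daily for 5 days, starting on day 3 after implantation. Tumor volume (mm³) was calculated as 4/3πr³ and is also expressed as treated/control (%).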

[15] = test system: Mus musculus; experiment: Antitumor activity against E0771 mammary adenocarcinoma in mice at 150 mg/kg(5 days) was determined and tumor volume at day 10 was reported; format: functional; method in brief: as §2
[16] = test system: Mus musculus; experiment: Antitumor activity against E0771 mammary adenocarcinoma in mice at 150 mg/kg(5 days) was determined and tumor volume at day 7 was reported; format: functional; method in brief: as §2
[17] = test system: Mus musculus; experiment: Antitumor activity against E0771 mammary adenocarcinoma in mice at 150 mg/kg(5 days) was determined and […] at day 14 was reported; format: functional
[18] = test system: Mus musculus; experiment: Antitumor activity against E0771 mammary adenocarcinoma in mice at 100 mg/kg(5 days) was determined and […] at day 10 was reported; format: functional
[19] = species on record: Homo sapiens
[20] = test system: Mus musculus; experiment: Antitumor activity against E0771 mammary adenocarcinoma in mice at 150 mg/kg(5 days) was determined and […] at day 7 was reported; format: functional
[21] = test system: Mus musculus; experiment: Antitumor activity against E0771 mammary adenocarcinoma in mice at 100 mg/kg(5 days) was determined and tumor volume at day 10 was reported; format: functional; method in brief: as §2
[22] = test system: Mus musculus; experiment: Antitumor activity against E0771 mammary adenocarcinoma in mice at 100 mg/kg(5 days) was determined and […] at day 7 was reported; format: functional
[23] = test system: Mus musculus; experiment: Antitumor activity against E0771 mammary adenocarcinoma in mice at 100 mg/kg(5 days) was determined and tumor volume at day 14 was reported; format: functional; method in brief: as §2
[24] = test system: Mus musculus; experiment: Antitumor activity against E0771 mammary adenocarcinoma in mice at 100 mg/kg(5 days) was determined and tumor volume at day 7 was reported; format: functional; method in brief: as §2
[25] = test system: Folyl-polyglutamate synthase; experiment: Michaelis-Menten constant was determined against CCRF-CEM Folyl-polyglutamate synthase; format: ADME; conditions: human, folylpolyglutamate synthase from CCRF-CEM cells; method in brief: as §1

SMILES	IC50 [1] [nM]	IC50 [2] [nM]	IC50 [3] [nM]	Ki [4] [nM]	Ki [5] [nM]	inhibition [6] [%]	Relative Vmax [7]	Specific activity (pM hr-1 (mg of protein)-1) [9]	further results
Nc1nc(N)c2cc(CNc3ccc(C(=O)NC(CCC(=O)O)C(=O)O)c4c3CCCC4)cnc2n1 (centres undefined)	33	17	16	600	0.0131	16	0.01		
CN(Cc1cnc2nc(N)nc(N)c2c1)c1ccc(C(=O)NC(CCC(=O)O)C(=O)O)c2ccccc12 (centres undefined)	1.9	1.5	2.3	780		23			
CN(Cc1cnc2nc(N)nc(N)c2n1)c1ccc(C(=O)NC(CCC(=O)O)C(=O)O)c2ccccc12 (centres undefined)	9.3	3.3	9	1040	0.00522	3	0.27	0.18	IC50 [8]: 0.00019 nM; IC50 [10]: 0.0025 nM; T/C [11]: 48%; T/C [12]: 23%; V/K [13]: 0.0033; Tumor volume [14]: 493 mm**3; Tumor volume [15]: 144 mm**3; Tumor volume [16]: 62 mm**3; T/C [17]: 28%; T/C [18]: 43%; Km [19]: 82 µM; T/C [20]: 28%; Tumor volume [21]: 268 mm**3; T/C [22]: 37%; Tumor volume [23]: 839 mm**3; Tumor volume [24]: 82 mm**3
Nc1nc(N)c2nc(CNc3ccc(C(=O)N[C@@H](CCC(=O)O)C(=O)O)cc3)cnc2n1 [AMINOPTERIN]							1	1.91	Km [25]: 4.1 µM
